Bioassay records from PubChem BioAssay.
A selection: hits, their analogues and other compounds. The true share with any hit is near 0.94%.
UCH37 inh – inhibitors of human UCH37 deubiquitinase, primary screen, biochemical, Ub-AMC cleavage, fluorescence; inhibition, % (test concentration not listed); 330,000 compounds, 0.33% hits; AID 588478, 2011; purified proteasome/UCH37; Ubiquitin carboxyl-terminal hydrolase isozyme L5 (Homo sapiens), Q9Y5K5;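 active means mean inhibition over replicate wells above about 20%, limit read from the data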
Target sequence (Q9Y5K5 whole entry, looked up): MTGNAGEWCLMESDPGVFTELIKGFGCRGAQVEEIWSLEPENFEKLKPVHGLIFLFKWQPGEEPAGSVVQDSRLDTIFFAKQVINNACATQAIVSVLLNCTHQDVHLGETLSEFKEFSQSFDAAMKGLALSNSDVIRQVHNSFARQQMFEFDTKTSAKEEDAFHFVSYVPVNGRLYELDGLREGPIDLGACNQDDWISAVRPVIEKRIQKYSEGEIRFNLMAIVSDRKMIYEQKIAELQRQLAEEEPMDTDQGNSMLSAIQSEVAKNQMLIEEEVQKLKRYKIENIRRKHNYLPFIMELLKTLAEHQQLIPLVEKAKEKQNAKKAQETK
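Material: Human UCH37 enzyme supplied as purified proteasome complex | Schedule: 30 min compound-proteasome preincubation then 25 min substrate reaction, room temperature | Detection: AMC fluorescence from Ub-AMC cleavage, excitation 355 nm, emission 460 nm | Benchmarks: Wells without proteasome as full block, compound-free enzyme plus substrate as uninhibited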
aDG glyco act – activators of alpha-DG glycosylation, primary screen, uHTS, Pro5-aDG cells, AlphaScreen | AID 624168, 2012 | alpha-DG glycosylation AlphaScreen (IIH6); 0% Pro5, 100% B10-LARGE cell signal | activation, % at 10 µM | 360,000 compounds, 0.22% hits;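 active means activation of at least 8% versus controls, or a plate z-score of at least 8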;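 further: Pro5 are CHO cells carrying HIG-tagged alpha-DG that lacks glycosylation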
PKA-R2B activ – activators of PKA-R2B holoenzyme, primary screen, biochemical, fluorescence polarization, Cy5-IP20, human; AID 504700, 2011; activation, % at 11.4 µM; PKA-R2B holoenzyme dissociation; R2B truncated from residue 108, S112A mutant; 0% DMSO only, 100% 113 µM cGMP; 340,000 compounds, 0.079% hits; cAMP-dependent protein kinase catalytic subunit beta (Homo sapiens) + cAMP-dependent …;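 active means activation above a cutoff set at the mean over all compounds plus 3 SD, cut at about 18% in these data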;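 further: higher means more holoenzyme dissociation and a rise in polarization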
Target sequence (P31323 whole entry, looked up, other chains not shown, the tested form may be a part): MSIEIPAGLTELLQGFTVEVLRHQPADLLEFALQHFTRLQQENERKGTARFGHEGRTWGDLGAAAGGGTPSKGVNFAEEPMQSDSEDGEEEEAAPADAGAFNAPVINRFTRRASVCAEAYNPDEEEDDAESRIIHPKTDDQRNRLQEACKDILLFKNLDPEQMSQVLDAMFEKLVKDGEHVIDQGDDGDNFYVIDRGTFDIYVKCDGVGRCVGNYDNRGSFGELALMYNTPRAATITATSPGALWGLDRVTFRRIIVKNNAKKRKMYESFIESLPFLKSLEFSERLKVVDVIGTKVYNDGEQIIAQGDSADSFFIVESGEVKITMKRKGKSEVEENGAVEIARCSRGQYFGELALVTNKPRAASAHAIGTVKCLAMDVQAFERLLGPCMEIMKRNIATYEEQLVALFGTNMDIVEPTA
PKA-R1A activ – activators of PKA-R1A holoenzyme, primary screen, biochemical, fluorescence polarization, Cy5-IP20, bovine R1A, mouse PKAc | PKA-R1A dissociation; scaled: DMSO 0%, 113 µM cGMP 100% | activation, % at 11.4 µM | cAMP-dependent protein kinase type I-alpha regulatory subunit (Bos taurus) + … | 340,000 compounds, 0.083% hits;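 active means percent activation above the mean of all tested compounds plus 3 SD, cut at about 19% in these data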;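 further: higher means more PKAc released from R1A so a rise in polarization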
CTSL1 counter – Fasciola hepatica cathepsin L1 inhibitors, primary screen, counter-screen for PFM18AAP inhibitor project, biochemical, QFRET, fluorogenic peptide substrate. recombinant F. hepatica cathepsin L1, Z-Leu-Arg-MCA fluorescence. inhibition, % at 5.96 µM. 300,000 compounds, 0.49% hits;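 active means inhibition above the mean of all tested compounds plus 3 SD, set per screening campaign, cut at about 17% in these data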
Each line names hits and unclear results; the compound was inactive in the other large screens.

CC(NC(=O)Cc1ccccc1)c1ccc(F)cc1 (centres undefined)	none
Oc1cccc(C=NNc2nn3cnnc3c3ccccc23)c1	none (no result: aDG glyco act, PKA-R2B activ, PKA-R1A activ, CTSL1 counter)
Cc1ccsc1-c1nc(-c2ccccc2)c(-c2ccccc2)[nH]1	CTSL1 counter 19
N/C(=N\OS(=O)(=O)c1ccc2ccccc2c1)c1cccnc1	none
CCn1cc(C(=O)NCc2ccc3c(c2)OCO3)c(=O)c2cc(S(=O)(=O)N(C)C)ccc21	CTSL1 counter 18
O=C(Nc1cccnc1)c1ccc([N+](=O)[O-])s1	aDG glyco act 9.7 (no result: CTSL1 counter)
Cc1ccc(NC(=S)C2=C(O)c3ccccc3N(C)S2(=O)=O)cc1	UCH37 inh 21
Cc1ccc(-c2c(C(=O)NN=Cc3ccsc3)nnn2-c2nonc2N)cc1	none (no result: aDG glyco act, PKA-R2B activ, PKA-R1A activ, CTSL1 counter)
Cc1ccc(C=Nn2c(-c3cccnc3)n[nH]c2=S)s1	none (no result: aDG glyco act, PKA-R2B activ, PKA-R1A activ, CTSL1 counter)
CCOC(=O)CNc1nc(C#N)nc(N2CCOCC2)n1	CTSL1 counter 23
C=CCOc1ccc(-c2nc3c(c(=O)[nH]c(=O)n3CCC)n2CCCC)cc1	none
CN(C)c1ccc2nc3ccc(=[N+](C)C)cc-3sc2c1	aDG glyco act 47
O=C(NCCCN1CCCCCC1)c1ccc2c(c1)NC(=O)C(N1CCOCC1)S2 (centres undefined)	UCH37 inh 22
C1CCN(c2nc(N3CCCCC3)nc(N3CCNCC3)n2)CC1	none
CCOC(=O)C(C(=O)OCC)N(C#N)c1nc(SC)nc(N(C)C)n1	CTSL1 counter 86
Cc1cc(C(=O)CCl)c(C)n1CCc1ccc(F)cc1	CTSL1 counter 23
O=C(NC1CC1)C1=C[C@@H](C2CC2)C[C@@H](OCCCCO)O1	UCH37 inh 23
O=C(CCl)N1N=C(c2ccco2)CC1c1ccco1 (centres undefined)	none
CCC(C)C(=O)Nc1c2c(nc3c1CCC3)CCCC2 (centres undefined)	none
COCc1cc(C)nc(OCC(=O)NN=Cc2cccc(OC)c2)c1C#N	none (no result: aDG glyco act, PKA-R2B activ, PKA-R1A activ, CTSL1 counter)
COc1cc(C=c2sc(=C(C#N)C(=O)N3CCCC3)n(-c3ccccc3)c2=O)ccc1O	none (no result: aDG glyco act, PKA-R2B activ, PKA-R1A activ, CTSL1 counter)
COc1cccc(C(=O)N2CCN(C(=O)COc3ccc4ccccc4c3)CC2)c1	none
O=C1OC(Nc2cc(Br)cc3cccnc23)c2ccccc21 (centres undefined)	aDG glyco act 7.4, CTSL1 counter 98
CCOC(=O)CN(C#N)c1nc(C)cc(C)n1	CTSL1 counter 19
N#CCCn1cc(C=NNC(N)=S)c(-c2ccccc2)n1	none (no result: aDG glyco act, PKA-R2B activ, PKA-R1A activ, CTSL1 counter)
COc1ccc(C(CNC(=O)CSc2ccc(Br)cc2C)N2CCOCC2)cc1 (centres undefined)	CTSL1 counter 24
CC(Oc1ccc2c(-c3ccccc3)cc(=O)oc2c1)C(=O)N1CCC[C@@H]1C(N)=O (some centres undefined)	CTSL1 counter 42
CCOC(=O)c1c(C)oc(NC(=O)CCl)c1C(=O)OCC	CTSL1 counter 84
COc1ccc(C(=O)c2c(C(F)(F)F)oc3c2C(=O)c2ccccc2C3=O)cc1	CTSL1 counter 28
CC1(c2nnc(Cc3ccccc3)o2)CC(c2ccc(C#N)cc2)=NO1 (centres undefined)	none
CNC(=O)/C(=C\c1ccco1)NC(=O)c1ccco1	none
CCC(C(=O)O)N1C(=O)/C(=C/c2cccn2C)SC1=S (centres undefined)	UCH37 inh 23
COc1ccc2[nH]c(=O)c(CN(C(=O)c3cccnc3)c3ccccc3)cc2c1	none
O=C(O)CN1C(=O)/C(=C\c2cc(Br)ccc2OCc2ccc(Cl)cc2)SC1=S	UCH37 inh 23 (no result: CTSL1 counter)
O=C(NN=C/C=C\c1ccccc1[N+](=O)[O-])c1cccnc1	none (no result: aDG glyco act, PKA-R2B activ, PKA-R1A activ, CTSL1 counter)
O=C(COC(=O)CNC(=O)c1cccc(F)c1)NCCC1=CCCCC1	CTSL1 counter 22
COc1ccccc1CNC(=O)CN1C(=O)c2ccccc2S1(=O)=O	none
Cc1cccc(N2C(=O)C(Cl)=C(N3CCOCC3)C2=O)c1	CTSL1 counter 28
Cc1ccc(S(=O)(=O)Oc2ccccc2C=NNC(=O)c2c(Cl)cnn2C)cc1	none (no result: aDG glyco act, PKA-R2B activ, PKA-R1A activ, CTSL1 counter)
N#Cc1nc(N2CCCC2)nc(N2CCCC2)n1	CTSL1 counter 56
Cc1cc(N2CCCC2=O)cc(C)c1S(=O)(=O)NCCOc1ccc(C(C)(C)C)cc1	aDG glyco act 11
O=C(NN=Cc1ccc(OC(=O)c2ccccc2Cl)cc1)c1cc(O)cc(O)c1	UCH37 inh 22 (no result: aDG glyco act, PKA-R2B activ, PKA-R1A activ, CTSL1 counter)
Cc1ccc2c(c1)C(O)(CC(=O)/C=C/C=C/c1ccccc1)C(=O)N2 (centres undefined)	CTSL1 counter 21
Cc1cc(C)nc(NC(=O)/C=C/c2ccccc2Cl)c1	none
Cc1ccc(-c2ccc(/C=C/C(=O)c3ccccc3)o2)cc1	CTSL1 counter 41
COc1cc(C(=O)N2CCN(C(=O)COc3ccc4ccccc4c3)CC2)cc(OC)c1OC	UCH37 inh 28
Cc1ccc(C)n1-c1ccc(C(=O)NN=Cc2ccncc2)cc1	none (no result: aDG glyco act, PKA-R2B activ, PKA-R1A activ, CTSL1 counter)
N#Cc1nc(N2CCCCC2)nc(N2CCOCC2)n1	CTSL1 counter 76
C=CC[C@@H](CC(=O)NCCO)C(=O)N[C@@H](COC(=O)[C@@H](CC=C)CC(=O)OC(C)(C)C)Cc1c[nH]c2ccccc12	UCH37 inh 23 (no result: CTSL1 counter)
N#CCCn1cc(/C=N/NC(N)=S)c(-c2ccc(-c3ccccc3)cc2)n1	CTSL1 counter 29 (no result: UCH37 inh)
Cc1ccnc(N=Cc2nc(-c3ccccc3Br)oc2O)c1	CTSL1 counter 67
O=C(CCNC(=O)c1ccccc1Cl)Nc1ccncc1	none
COc1c2c(c(C)c3c1C(=O)OC3)O[C@@]1(C)CC[C@@]3(O)C(C)(C)OC(=O)CC[C@]3(C)[C@H]1C2	CTSL1 counter 25
Cc1cc(C)nc(NC(=O)/C=C/c2ccc(Cl)cc2Cl)c1	CTSL1 counter 19
Cc1nc2cc(C)c(C)cc2s1	none
CCCCc1n[nH]c2c1C(=NOCC)CC(C)(C)C2	none (no result: aDG glyco act, PKA-R2B activ, PKA-R1A activ, CTSL1 counter)
O=[N+]([O-])c1ccc(NN=Cc2cccc(O)c2)cc1	none (no result: aDG glyco act, PKA-R2B activ, PKA-R1A activ, CTSL1 counter)
O=C1Nc2ccc(C(F)(F)F)cc2N2CCCC12 (centres undefined)	none (no result: UCH37 inh, aDG glyco act, PKA-R2B activ, PKA-R1A activ)
COc1cc(C)c(C(=O)Oc2cc(C)c(C(=O)O)c(O)c2)c(O)c1	none
CC(C)(C)CN1CCC(Oc2cccc(C(=O)N3CCNC(=O)C3(C)C)c2)CC1	CTSL1 counter 19
CC(=NNS(=O)(=O)c1ccccc1)c1ccc2c(c1)OCCO2	none (no result: aDG glyco act, PKA-R2B activ, PKA-R1A activ, CTSL1 counter)
O=C(COC(=O)CNC(=O)c1ccccc1Cl)Nc1ncc(C(F)(F)F)cc1Cl	CTSL1 counter 21
CCN(CC)C(=O)CSc1nnc([C@@H](N)C(C)C)o1	CTSL1 counter 33
Clc1ccccc1-c1nc(C=NN2CCOCC2)c2ccccn12	none (no result: aDG glyco act, PKA-R2B activ, PKA-R1A activ, CTSL1 counter)
CCCCOc1ccc(C(=O)NN=Cc2ccc(OCCN3CCCCC3)c(OC)c2)cc1	none (no result: aDG glyco act, PKA-R2B activ, PKA-R1A activ, CTSL1 counter)
